For 8 molecules, IC50 results are on record in ChEMBL document CHEMBL3797186, “Single Residue Substitutions That Confer Voltage-Gated Sodium Ion Channel Subtype Selectivity in the NaV1.7 Inhibitory Peptide GpTx-1” (J Med Chem, 2016).

Positions of bridges follow the written chain, without caps; N, C: chain ends. Residues, ends and D or L forms follow the SMILES beside them.

Experiment [1] deals with Sodium channel protein type 9 subunit alpha (Homo sapiens, UniProt Q15858). Kind of experiment: Inhibition of human Nav1.7 expressed in HEK293 cells assessed as inward peak current by ion-works quattro patch clamp electrophysiology method. The format is cell-based. For orientation: In patch-clamp work, channel activity is measured electrically.
Experiment [2] concerns the target Sodium channel protein type 5 subunit alpha (Homo sapiens, UniProt Q14524). Nature of the experiment: Inhibition of human Nav1.5 expressed in HEK293 cells assessed as inward peak current by ion-works quattro patch clamp electrophysiology method. The format is cell-based. A digest of the protocol:
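Stable HEK293 line expressing human NaV1.5, recorded by population patch clamp on the IonWorks Quattro.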

Sodium channel protein type 9 subunit alpha, sequence (Q15858 whole entry): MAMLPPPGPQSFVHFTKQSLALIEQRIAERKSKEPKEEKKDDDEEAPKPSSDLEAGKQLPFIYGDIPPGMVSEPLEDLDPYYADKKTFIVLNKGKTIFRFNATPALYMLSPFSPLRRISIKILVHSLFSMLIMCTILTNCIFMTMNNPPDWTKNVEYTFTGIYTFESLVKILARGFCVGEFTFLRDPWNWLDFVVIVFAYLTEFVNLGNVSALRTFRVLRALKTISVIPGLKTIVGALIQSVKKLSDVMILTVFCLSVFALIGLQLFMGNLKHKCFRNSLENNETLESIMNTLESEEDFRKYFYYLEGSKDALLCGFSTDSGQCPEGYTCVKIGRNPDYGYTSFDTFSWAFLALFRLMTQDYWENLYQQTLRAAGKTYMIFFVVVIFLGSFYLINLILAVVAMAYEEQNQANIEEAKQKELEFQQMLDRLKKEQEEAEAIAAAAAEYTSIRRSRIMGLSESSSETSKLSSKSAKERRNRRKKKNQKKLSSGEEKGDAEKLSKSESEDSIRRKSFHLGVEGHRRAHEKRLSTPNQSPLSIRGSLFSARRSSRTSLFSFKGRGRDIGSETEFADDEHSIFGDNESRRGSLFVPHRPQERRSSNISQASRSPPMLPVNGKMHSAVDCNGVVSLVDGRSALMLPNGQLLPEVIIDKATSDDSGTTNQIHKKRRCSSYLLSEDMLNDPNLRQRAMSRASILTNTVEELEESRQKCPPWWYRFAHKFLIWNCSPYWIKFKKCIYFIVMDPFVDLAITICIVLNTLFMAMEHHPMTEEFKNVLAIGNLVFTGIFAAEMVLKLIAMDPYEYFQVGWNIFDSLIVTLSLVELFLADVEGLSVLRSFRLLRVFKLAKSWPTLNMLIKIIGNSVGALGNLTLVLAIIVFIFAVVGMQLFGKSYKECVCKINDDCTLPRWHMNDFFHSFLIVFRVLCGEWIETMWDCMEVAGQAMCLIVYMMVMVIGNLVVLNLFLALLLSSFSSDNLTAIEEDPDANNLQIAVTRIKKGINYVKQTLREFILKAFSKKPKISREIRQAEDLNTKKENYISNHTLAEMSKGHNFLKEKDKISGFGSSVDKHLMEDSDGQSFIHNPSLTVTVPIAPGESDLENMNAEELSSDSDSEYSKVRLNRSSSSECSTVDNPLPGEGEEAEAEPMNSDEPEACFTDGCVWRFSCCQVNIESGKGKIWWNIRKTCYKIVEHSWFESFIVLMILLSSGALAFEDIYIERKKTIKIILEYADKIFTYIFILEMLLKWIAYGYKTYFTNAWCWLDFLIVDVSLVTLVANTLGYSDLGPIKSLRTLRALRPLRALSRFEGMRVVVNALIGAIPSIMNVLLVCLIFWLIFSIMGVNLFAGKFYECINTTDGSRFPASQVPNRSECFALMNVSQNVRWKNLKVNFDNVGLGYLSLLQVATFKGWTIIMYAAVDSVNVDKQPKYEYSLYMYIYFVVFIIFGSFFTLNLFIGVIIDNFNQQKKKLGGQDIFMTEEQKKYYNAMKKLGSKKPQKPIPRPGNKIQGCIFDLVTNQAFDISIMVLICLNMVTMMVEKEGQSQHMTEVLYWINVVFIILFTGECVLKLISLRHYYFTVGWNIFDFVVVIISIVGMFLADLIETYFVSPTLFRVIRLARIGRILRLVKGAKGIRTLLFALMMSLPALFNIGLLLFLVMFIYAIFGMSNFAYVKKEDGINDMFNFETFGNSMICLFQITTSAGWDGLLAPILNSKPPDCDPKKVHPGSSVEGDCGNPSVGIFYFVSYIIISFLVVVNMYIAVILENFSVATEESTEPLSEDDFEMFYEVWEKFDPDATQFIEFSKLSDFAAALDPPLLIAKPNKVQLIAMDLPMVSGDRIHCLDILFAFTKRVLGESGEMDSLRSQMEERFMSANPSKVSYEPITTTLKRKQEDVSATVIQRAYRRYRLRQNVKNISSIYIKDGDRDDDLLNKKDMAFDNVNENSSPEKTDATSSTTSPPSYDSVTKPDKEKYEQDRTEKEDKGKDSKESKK
Sodium channel protein type 5 subunit alpha, sequence (Q14524 whole entry): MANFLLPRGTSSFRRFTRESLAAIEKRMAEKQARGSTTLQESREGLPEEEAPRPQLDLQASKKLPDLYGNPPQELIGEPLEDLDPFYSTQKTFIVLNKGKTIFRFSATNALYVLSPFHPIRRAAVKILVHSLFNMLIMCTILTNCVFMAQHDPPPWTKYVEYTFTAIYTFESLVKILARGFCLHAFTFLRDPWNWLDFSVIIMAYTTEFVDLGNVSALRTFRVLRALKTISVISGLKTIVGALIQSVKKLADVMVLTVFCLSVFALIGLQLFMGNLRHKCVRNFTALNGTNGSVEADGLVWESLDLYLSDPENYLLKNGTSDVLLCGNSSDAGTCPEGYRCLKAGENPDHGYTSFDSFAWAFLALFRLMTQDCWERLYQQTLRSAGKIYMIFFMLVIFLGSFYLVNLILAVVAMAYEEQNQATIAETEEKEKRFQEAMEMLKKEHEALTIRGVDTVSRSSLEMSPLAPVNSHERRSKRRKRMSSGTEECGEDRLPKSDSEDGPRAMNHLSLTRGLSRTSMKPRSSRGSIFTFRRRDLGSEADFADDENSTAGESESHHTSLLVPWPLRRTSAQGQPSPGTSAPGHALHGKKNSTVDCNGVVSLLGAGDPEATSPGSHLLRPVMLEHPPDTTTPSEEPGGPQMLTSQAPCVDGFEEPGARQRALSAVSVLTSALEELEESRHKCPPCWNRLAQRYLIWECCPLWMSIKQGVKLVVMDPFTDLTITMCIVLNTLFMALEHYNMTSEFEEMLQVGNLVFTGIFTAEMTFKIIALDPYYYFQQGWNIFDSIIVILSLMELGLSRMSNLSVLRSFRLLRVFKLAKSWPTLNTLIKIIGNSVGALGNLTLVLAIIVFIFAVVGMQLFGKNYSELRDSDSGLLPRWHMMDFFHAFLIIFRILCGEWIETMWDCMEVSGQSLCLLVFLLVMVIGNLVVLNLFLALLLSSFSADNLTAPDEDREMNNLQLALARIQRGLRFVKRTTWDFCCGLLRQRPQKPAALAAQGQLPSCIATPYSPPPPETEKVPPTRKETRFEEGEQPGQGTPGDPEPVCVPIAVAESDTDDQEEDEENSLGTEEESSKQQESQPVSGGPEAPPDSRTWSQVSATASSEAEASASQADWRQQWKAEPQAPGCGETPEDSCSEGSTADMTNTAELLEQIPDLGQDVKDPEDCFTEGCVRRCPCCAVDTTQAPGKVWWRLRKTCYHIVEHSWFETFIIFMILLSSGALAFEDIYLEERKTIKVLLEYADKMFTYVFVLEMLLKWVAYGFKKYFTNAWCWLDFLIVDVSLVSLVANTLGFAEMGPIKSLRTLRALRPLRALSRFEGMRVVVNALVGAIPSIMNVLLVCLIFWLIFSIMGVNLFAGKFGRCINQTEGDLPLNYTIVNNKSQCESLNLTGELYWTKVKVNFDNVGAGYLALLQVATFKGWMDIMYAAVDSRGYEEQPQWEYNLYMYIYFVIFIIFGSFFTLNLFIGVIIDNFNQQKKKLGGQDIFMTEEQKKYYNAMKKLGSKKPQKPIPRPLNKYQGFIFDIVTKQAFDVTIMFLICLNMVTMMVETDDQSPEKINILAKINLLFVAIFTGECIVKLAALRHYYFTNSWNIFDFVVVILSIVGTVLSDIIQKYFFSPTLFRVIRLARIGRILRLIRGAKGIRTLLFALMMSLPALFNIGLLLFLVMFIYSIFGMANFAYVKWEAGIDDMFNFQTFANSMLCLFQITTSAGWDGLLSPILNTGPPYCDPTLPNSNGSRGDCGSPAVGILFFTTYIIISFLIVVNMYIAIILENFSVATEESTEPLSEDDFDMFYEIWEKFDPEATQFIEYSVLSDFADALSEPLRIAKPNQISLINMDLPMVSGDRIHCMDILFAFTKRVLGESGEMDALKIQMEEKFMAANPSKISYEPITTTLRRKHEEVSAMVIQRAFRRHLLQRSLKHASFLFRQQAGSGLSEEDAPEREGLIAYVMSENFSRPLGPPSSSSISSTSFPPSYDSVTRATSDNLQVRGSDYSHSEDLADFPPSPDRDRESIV

Take `CC[C@H](C)[C@@H]1NC(=O)[C@@H]2CSSC[C@@H]3NC(=O)[C@H](C(C)C)NC(=O)[C@H](CC(C)C)NC(=O)[C@H](CC(N)=O)NC(=O)[C@@H]4CCCN4C(=O)[C@H](CCCNC(=N)N)NC(=O)[C@H](CSSC[C@H](NC(=O)[C@@H](N)CC(=O)O)C(=O)N[C@@H](CC(C)C)C(=O)NCC(=O)N[C@@H](Cc4ccccc4)C(=O)N[C@@H](CCSC)C(=O)N[C@@H](CCCNC(=N)N)C(=O)N[C@@H](CCCCN)C(=O)N2)NC(=O)[C@H](CSSC[C@@H](C(=O)N[C@@H](CCCCN)C(=O)N[C@@H](Cc2ccc(O)cc2)C(=O)N[C@@H](CCCCN)C(=O)N[C@@H](Cc2ccccc2)C(N)=O)NC(=O)[C@H](Cc2c[nH]c4ccccc24)NC(=O)[C@H](CCCCN)NC(=O)[C@H](Cc2cnc[nH]2)NC(=O)[C@H]([C@@H](C)O)NC(=O)[C@H](CCCNC(=N)N)NC(=O)[C@H](CO)NC3=O)NC(=O)[C@H](CCCCN)NC(=O)[C@H](CC(=O)O)NC(=O)[C@H](CC(N)=O)NC(=O)[C@H](CC(=O)O)NC(=O)[C@@H]2CCCN2C1=O` (H-DCLGFMRKCIPDNDKCCRPNLVCSRTHKWCKYKF-NH2; disulfide 2-17, 9-23, 16-30): the figures for the IC50 in experiment [1] and in experiment [2] were 0.05 µM and more than 5 µM, respectively.

Regarding `CC[C@H](C)[C@@H]1NC(=O)[C@@H]2CSSC[C@@H]3NC(=O)[C@H](C(C)C)NC(=O)[C@H](CC(C)C)NC(=O)[C@H](CC(N)=O)NC(=O)[C@@H]4CCCN4C(=O)[C@H](CCCNC(=N)N)NC(=O)[C@H](CSSC[C@H](NC(=O)[C@@H](N)CC(=O)O)C(=O)N[C@@H](CC(C)C)C(=O)NCC(=O)N[C@@H](Cc4ccccc4)C(=O)N[C@@H](CCSC)C(=O)N[C@@H](CCCNC(=N)N)C(=O)N[C@@H](CCCCN)C(=O)N2)NC(=O)[C@H](CSSC[C@@H](C(=O)N[C@@H](CCCCN)C(=O)N[C@@H](Cc2ccc(O)cc2)C(=O)N[C@H](C(=O)N[C@@H](Cc2ccccc2)C(N)=O)C(C)C)NC(=O)[C@H](Cc2c[nH]c4ccccc24)NC(=O)[C@H](CCCCN)NC(=O)[C@H](Cc2cnc[nH]2)NC(=O)[C@H](CCCNC(=N)N)NC(=O)[C@H](CCCNC(=N)N)NC(=O)[C@H](CO)NC3=O)NC(=O)[C@H](CCCCN)NC(=O)[C@H](CC(=O)O)NC(=O)[C@H](CC(N)=O)NC(=O)[C@H](CC(=O)O)NC(=O)[C@@H]2CCCN2C1=O` (H-DCLGFMRKCIPDNDKCCRPNLVCSRRHKWCKYVF-NH2; disulfide 2-17, 9-23, 16-30), the results for the half-maximal inhibitory concentration (IC50) in experiment [1] and in experiment [2] were 0.04 µM and 3.5 µM, respectively.

For `CC[C@H](C)[C@@H]1NC(=O)[C@@H]2CSSC[C@@H]3NC(=O)[C@H](C(C)C)NC(=O)[C@H](CC(C)C)NC(=O)[C@H](CC(N)=O)NC(=O)[C@@H]4CCCN4C(=O)[C@H](CCCNC(=N)N)NC(=O)[C@H](CSSC[C@H](NC(=O)[C@@H](N)CC(=O)O)C(=O)N[C@@H](CC(C)C)C(=O)NCC(=O)N[C@@H](Cc4ccccc4)C(=O)N[C@@H](CCSC)C(=O)N[C@@H](CCCNC(=N)N)C(=O)N[C@@H](CCCCN)C(=O)N2)NC(=O)[C@H](CSSC[C@@H](C(=O)N[C@@H](CCCCN)C(=O)N[C@@H](Cc2ccc(O)cc2)C(=O)N[C@H](C(=O)N[C@@H](Cc2ccccc2)C(=O)N[C@@H](CCCNC(=N)N)C(N)=O)C(C)C)NC(=O)[C@H](Cc2c[nH]c4ccccc24)NC(=O)[C@H](CCCCN)NC(=O)[C@H](Cc2cnc[nH]2)NC(=O)[C@H]([C@@H](C)O)NC(=O)[C@H](CCCNC(=N)N)NC(=O)[C@H](CO)NC3=O)NC(=O)[C@H](CCCCN)NC(=O)[C@H](CC(=O)O)NC(=O)[C@H](CC(N)=O)NC(=O)[C@H](CC(=O)O)NC(=O)[C@@H]2CCCN2C1=O`, the IC50 (commonly the concentration needed to halve the response being measured) in experiment [1] was 0.13 µM; in experiment [2] it was more than 5 µM.

On to `CC[C@H](C)[C@@H]1NC(=O)[C@@H]2CSSC[C@@H]3NC(=O)[C@H](C(C)C)NC(=O)[C@H](CC(C)C)NC(=O)[C@H](CC(N)=O)NC(=O)[C@@H]4CCCN4C(=O)[C@H](CCCNC(=N)N)NC(=O)[C@H](CSSC[C@H](NC(=O)[C@@H](N)CC(=O)O)C(=O)N[C@@H](CC(C)C)C(=O)NCC(=O)N[C@@H](Cc4ccccc4)C(=O)N[C@@H](CCCNC(=N)N)C(=O)N[C@@H](CCCNC(=N)N)C(=O)N[C@@H](CCCCN)C(=O)N2)NC(=O)[C@H](CSSC[C@@H](C(=O)N[C@@H](CCCCN)C(=O)N[C@@H](Cc2ccc(O)cc2)C(=O)N[C@H](C(=O)N[C@@H](Cc2ccccc2)C(N)=O)C(C)C)NC(=O)[C@H](Cc2c[nH]c4ccccc24)NC(=O)[C@H](CCCCN)NC(=O)[C@H](Cc2cnc[nH]2)NC(=O)[C@H]([C@@H](C)O)NC(=O)[C@H](CCCNC(=N)N)NC(=O)[C@H](CO)NC3=O)NC(=O)[C@H](CCCCN)NC(=O)[C@H](CC(=O)O)NC(=O)[C@H](CC(N)=O)NC(=O)[C@H](CC(=O)O)NC(=O)[C@@H]2CCCN2C1=O` (H-DCLGFRRKCIPDNDKCCRPNLVCSRTHKWCKYVF-NH2; disulfide 2-17, 9-23, 16-30), for which the results for the IC50 in experiment [1] and in experiment [2] were more than 4.9 µM and more than 5 µM, respectively.

Consider `CC[C@H](C)[C@@H]1NC(=O)[C@@H]2CSSC[C@@H]3NC(=O)[C@H](C(C)C)NC(=O)[C@H](CC(C)C)NC(=O)[C@H](CC(N)=O)NC(=O)[C@@H]4CCCN4C(=O)[C@H](CCCNC(=N)N)NC(=O)[C@H](CSSC[C@H](NC(=O)[C@@H](N)CC(=O)O)C(=O)N[C@@H](CC(C)C)C(=O)NCC(=O)N[C@@H](Cc4ccccc4)C(=O)N[C@@H](CCCCN)C(=O)N[C@@H](CCCNC(=N)N)C(=O)N[C@@H](CCCCN)C(=O)N2)NC(=O)[C@H](CSSC[C@@H](C(=O)N[C@@H](CCCCN)C(=O)N[C@@H](Cc2ccc(O)cc2)C(=O)N[C@H](C(=O)N[C@@H](Cc2ccccc2)C(N)=O)C(C)C)NC(=O)[C@H](Cc2c[nH]c4ccccc24)NC(=O)[C@H](CCCCN)NC(=O)[C@H](Cc2cnc[nH]2)NC(=O)[C@H]([C@@H](C)O)NC(=O)[C@H](CCCNC(=N)N)NC(=O)[C@H](CO)NC3=O)NC(=O)[C@H](CCCCN)NC(=O)[C@H](CC(=O)O)NC(=O)[C@H](CC(N)=O)NC(=O)[C@H](CC(=O)O)NC(=O)[C@@H]2CCCN2C1=O` (H-DCLGFKRKCIPDNDKCCRPNLVCSRTHKWCKYVF-NH2; disulfide 2-17, 9-23, 16-30), for which the 50% inhibitory concentration (IC50) in experiment [1] and in experiment [2] was more than 5 µM in each case.

On to `CC[C@H](C)[C@@H]1NC(=O)[C@@H]2CSSC[C@@H]3NC(=O)[C@H](C(C)C)NC(=O)[C@H](CC(C)C)NC(=O)[C@H](CC(N)=O)NC(=O)[C@@H]4CCCN4C(=O)[C@H](CCCNC(=N)N)NC(=O)[C@H](CSSC[C@H](NC(=O)[C@@H](N)CC(=O)O)C(=O)N[C@@H](CC(C)C)C(=O)NCC(=O)N[C@@H](Cc4ccccc4)C(=O)N[C@@H](CCSC)C(=O)N[C@@H](CCCNC(=N)N)C(=O)N[C@@H](CCCCN)C(=O)N2)NC(=O)[C@H](CSSC[C@@H](C(=O)N[C@@H](CCCCN)C(=O)N[C@@H](Cc2ccc(O)cc2)C(=O)N[C@H](C(=O)N[C@@H](Cc2ccccc2)C(N)=O)C(C)C)NC(=O)[C@H](Cc2c[nH]c4ccccc24)NC(=O)[C@H](CCCCN)NC(=O)[C@H](Cc2cnc[nH]2)NC(=O)[C@H]([C@@H](C)O)NC(=O)[C@H](CCCNC(=N)N)NC(=O)[C@H](CO)NC3=O)NC(=O)[C@H](CCCCN)NC(=O)[C@H](CC(=O)O)NC(=O)[C@H](CC(N)=O)NC(=O)[C@H](CCC(=O)O)NC(=O)[C@@H]2CCCN2C1=O` (H-DCLGFMRKCIPENDKCCRPNLVCSRTHKWCKYVF-NH2; disulfide 2-17, 9-23, 16-30), for which the IC50 is 0.28 µM in experiment [1] and more than 5 µM in experiment [2].

Consider `CC[C@H](C)[C@@H]1NC(=O)[C@@H]2CSSC[C@@H]3NC(=O)[C@H](C(C)C)NC(=O)[C@H](CC(C)C)NC(=O)[C@H](CC(N)=O)NC(=O)[C@@H]4CCCN4C(=O)[C@H](CCCNC(=N)N)NC(=O)[C@H](CSSC[C@H](NC(=O)[C@@H](N)CC(=O)O)C(=O)N[C@@H](CC(C)C)C(=O)NCC(=O)N[C@@H](Cc4ccccc4)C(=O)N[C@@H](CCSC)C(=O)N[C@@H](CCCNC(=N)N)C(=O)N[C@@H](CCCCN)C(=O)N2)NC(=O)[C@H](CSSC[C@@H](C(=O)N[C@@H](CCCCN)C(N)=O)NC(=O)[C@H](Cc2c[nH]c4ccccc24)NC(=O)[C@H](CCCCN)NC(=O)[C@H](Cc2cnc[nH]2)NC(=O)[C@H]([C@@H](C)O)NC(=O)[C@H](CCCNC(=N)N)NC(=O)[C@H](CO)NC3=O)NC(=O)[C@H](CCCCN)NC(=O)[C@H](CC(=O)O)NC(=O)[C@H](CC(N)=O)NC(=O)[C@H](CC(=O)O)NC(=O)[C@@H]2CCCN2C1=O` (H-DCLGFMRKCIPDNDKCCRPNLVCSRTHKWCK-NH2; disulfide 2-17, 9-23, 16-30), for which the half-maximal inhibitory concentration (IC50) in experiment [1] and in experiment [2] was more than 5 µM throughout.

In the case of `CC[C@H](C)[C@@H]1NC(=O)[C@@H]2CSSC[C@@H]3NC(=O)[C@H](C(C)C)NC(=O)[C@H](CC(C)C)NC(=O)[C@H](CC(N)=O)NC(=O)[C@@H]4CCCN4C(=O)[C@H](CCCNC(=N)N)NC(=O)[C@H](CSSC[C@H](NC(=O)[C@@H](N)CC(=O)O)C(=O)N[C@@H](CC(C)C)C(=O)NCC(=O)N[C@@H](Cc4ccccc4)C(=O)N[C@@H](CCSC)C(=O)N[C@@H](CCCNC(=N)N)C(=O)N[C@@H](CCCCN)C(=O)N2)NC(=O)[C@H](CSSC[C@@H](C(=O)N[C@@H](CCCCN)C(=O)N[C@@H](Cc2ccc(O)cc2)C(=O)N[C@H](C(=O)N[C@@H](Cc2ccccc2)C(N)=O)C(C)C)NC(=O)[C@H](Cc2c[nH]c4ccccc24)NC(=O)[C@H](CCCCN)NC(=O)[C@H](Cc2c[nH]cn2)NC(=O)[C@H]([C@@H](C)O)NC(=O)[C@H](CCC(=O)O)NC(=O)[C@H](CO)NC3=O)NC(=O)[C@H](CCCCN)NC(=O)[C@H](CC(=O)O)NC(=O)[C@H](CC(N)=O)NC(=O)[C@H](CC(=O)O)NC(=O)[C@@H]2CCCN2C1=O` (H-DCLGFMRKCIPDNDKCCRPNLVCSETHKWCKYVF-NH2; disulfide 2-17, 9-23, 16-30), the half-maximal inhibitory concentration (IC50) was 0.72 µM in experiment [1] and more than 5 µM in experiment [2].
